Tests used:
[1] = Cytotoxicity against mock-infected human MT4 cells after 4 days by MTT assay; format: cell-based
In short: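 Mock-infected MT-4 cells, 1 × 10⁴ per well in RPMI 1640 with 10% FCS, 37 °C, 5% CO₂. Exposed to serial compound dilutions from a 100 mM DMSO stock diluted in medium, in parallel with the antiviral assay. Viability read by MTT. CC₅₀ taken as concentration reducing viability of mock-infected cells by 50%.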

[2] = test system: Human immunodeficiency virus 1; assay: Antiviral activity against wild type HIV1 3B assessed as protection as protection against virus-induced cytopathogenicity after 4 days by MTT assay; format: functional; conditions: Human immunodeficiency virus 1, 3B, 96 h
In short: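 HIV-1 IIIB from supernatants of persistently infected H9/IIIB cells. MT-4 cells, 1 × 10⁴ per well in RPMI 1640 with 10% FCS, exposed to serial compound dilutions (100 mM DMSO stock diluted in medium). Virus inoculum sized in CCID₅₀ to give complete cytopathogenicity by day 4. Incubated at 37 °C, then viability read by MTT. EC₅₀ taken as concentration giving 50% protection from virus-induced cytopathogenicity.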

[3] = test system: Human immunodeficiency virus 1; assay: Antiviral activity against NNRTI-resistant HIV1 with reverse transcriptase Y181C mutation in human MT4 cells assessed as protection against virus-induced cytopathogenicity after 4 days by MTT assay; format: functional, organism-based; conditions: Human immunodeficiency virus 1, MT4, 96 h
In short: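 Y181C virus (NIH N119) came from an AZT-sensitive clinical isolate passaged in CEM then MT-4 cells with nevirapine; stock 1.2×10⁸ CCID50/mL. It infected 1×10⁴ MT-4 cells/well (RPMI 1640, 10% FCS, 37 °C, 5% CO2) with compound dilutions from 100 mM DMSO stock, at a dose giving full cytopathogenicity by day 4. Readout MTT; EC50 = 50% protection.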

[4] = test system: Human immunodeficiency virus 1; assay: Antiviral activity against NNRTI-resistant HIV1 3B with reverse transcriptase K103N+Y181C mutation in human MT4 cells assessed as protection against virus-induced cytopathogenicity after 4 days by MTT assay; format: functional, organism-based; conditions: Human immunodeficiency virus 1, 3B, MT4, 96 h
In short: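 MT-4 cells (RPMI 1640, 10% FCS, 37 °C, 5% CO2), 1×10⁴/well, with compound serial dilutions from 100 mM DMSO stock, infected with K103N+Y181C virus (NIH A17, from IIIB passaged in H9 cells with BI-RG 587; stock 2.1×10⁷ CCID50/mL) at dose giving full cytopathogenicity by day 4. MTT viability; EC50 = 50% protection.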

[5] = test system: Human immunodeficiency virus 1; assay: Antiviral activity against NNRTI-resistant HIV1 3B with reverse transcriptase K103R+V179D+P225H mutation in human MT4 cells assessed as protection against virus-induced cytopathogenicity after 4 days by MTT assay; format: functional, organism-based; conditions: Human immunodeficiency virus 1, 3B, MT4, 96 h
In short: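 K103R+V179D+P225H (EFV^R) virus, from IIIB passaged in MT-4 cells under efavirenz; stock 4.0×10⁷ CCID50/mL. Added to 1×10⁴ MT-4 cells/well (RPMI 1640, 10% FCS, 37 °C, 5% CO2) with compound dilutions from 100 mM DMSO stock, amount causing complete cytopathogenicity at day 4. Viability by MTT; EC50 = concentration giving 50% protection.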

SMILES	CC50 at 96 h [1] [µM]	EC50 [2] [µM]	EC50 [3] [µM]	EC50 [4] [µM]	EC50 [5] [µM]
Cc1ccc2sn(/N=C/c3ccc(F)cc3)c(=O)c2c1	15	> 15	> 15	> 15	7.3
Cc1ccc2sn(/N=C/c3ccc([N+](=O)[O-])cc3[N+](=O)[O-])c(=O)c2c1	> 100	> 100	> 100	> 100	> 100
Cc1ccc2sn(/N=C/c3ccccc3F)c(=O)c2c1	18	> 18	> 18	> 18	> 18
COc1ccc(/C=N/n2sc3ccccc3c2=O)cc1	19	> 19	> 19	> 19	> 19
O=c1c2ccccc2sn1/N=C/c1ccc([N+](=O)[O-])cc1	> 100	45	29	36	33
O=c1c2ccccc2sn1/N=C/c1ccc(Cl)cc1	26	> 26	≥ 11	> 26	2.9
Cc1ccc2sn(/N=C/C=C/c3ccccc3)c(=O)c2c1	19	> 19	> 19	> 19	> 19
O=c1c2ccccc2sn1/N=C/c1ccccc1[N+](=O)[O-]	68	19	20	33	20
O=c1c2ccccc2sn1/N=C/c1cccc(O)c1	15	> 15	> 15	> 15	> 15
O=c1c2ccccc2sn1/N=C/c1ccccc1F	20	≥ 11	> 20	> 20	> 20
Cc1ccc2sn(/N=C/c3ccccc3[N+](=O)[O-])c(=O)c2c1	> 100	> 100	> 100	> 100	100
O=c1c2ccccc2sn1/N=C/c1ccccc1O	18	> 18	> 18	> 18	> 18
O=c1c2ccccc2sn1/N=C/c1ccc(F)cc1	17	4.4	> 17	> 17	≥ 17
O=c1c2ccccc2sn1/N=C/c1ccc(O)c(O)c1	44	> 44	> 44	> 44	> 44
O=c1c2ccccc2sn1/N=C/c1cccc(Cl)c1	> 100	100	≥ 100	≥ 100	68
CCCCCCCCCCC/C=N/n1sc2ccccc2c1=O	17	> 17	> 17	> 17	> 17
Cc1ccc2sn(/N=C/c3cccc([N+](=O)[O-])c3)c(=O)c2c1	> 100	48	32	83	18
O=c1c2ccccc2sn1/N=C/c1ccco1	18	> 18	> 18	> 18	> 18
O=c1c2ccccc2sn1/N=C/c1ccc2c(c1)OCO2	17	> 17	> 17	> 17	> 17
Cc1ccc2sn(/N=C/c3cccc(F)c3)c(=O)c2c1	30	> 30	> 30	> 30	> 30
O=c1c2ccccc2sn1/N=C/c1ccccc1	17	11	> 17	> 17	8.6
O=c1c2ccccc2sn1/N=C/c1cccc([N+](=O)[O-])c1	> 100	36	13	57	11

SMILES	CC50 at 96 h [1] [µM]	EC50 [2] [µM]	EC50 [3] [µM]	EC50 [4] [µM]	EC50 [5] [µM]
Cc1ccc2sn(/N=C/c3ccc([N+](=O)[O-])cc3)c(=O)c2c1	> 100	> 100	≥ 100	> 100	72
COc1cc(/C=N/n2sc3ccccc3c2=O)ccc1O	15	> 15	> 15	> 15	> 15
Cc1ccc2sn(/N=C/c3ccccc3Cl)c(=O)c2c1	> 100	82	100	> 100	79
Cc1ccc2sn(/N=C/c3ccco3)c(=O)c2c1	18	> 18	> 18	> 18	> 18
O=c1c2ccccc2sn1/N=C/C=C/c1ccccc1	18	> 18	> 18	> 18	> 18
COc1cc(/C=N/n2sc3ccc(C)cc3c2=O)ccc1O	16	> 16	> 16	> 16	> 16
Cc1ccc2sn(/N=C/c3cccc(Cl)c3)c(=O)c2c1	59	> 59	> 59	> 59	25
Cc1ccc2sn(/N=C/c3ccc(O)c(O)c3)c(=O)c2c1	49	> 49	> 49	> 49	> 49
CCCCCCCCCCC/C=N/n1sc2ccc(C)cc2c1=O	19	> 19	> 19	> 19	> 19
Cc1ccc2sn(/N=C/c3ccccc3O)c(=O)c2c1	30	> 30	> 30	> 30	> 30
COc1ccc(/C=N/n2sc3ccc(C)cc3c2=O)cc1	55	> 55	> 55	> 55	> 55
O=c1c2ccccc2sn1/N=C/c1cccc(F)c1	15	> 15	> 15	> 15	9
Cc1ccc2sn(/N=C/c3ccc(O)cc3)c(=O)c2c1	23	> 23	> 23	> 23	≥ 23
Cc1ccc2sn(/N=C/c3ccc4c(c3)OCO4)c(=O)c2c1	> 100	33	33	47	20
Cc1ccc2sn(/N=C/c3cccc(O)c3)c(=O)c2c1	16	> 16	> 16	> 16	8.4
O=c1c2ccccc2sn1/N=C/c1ccc(O)cc1	18	> 18	> 18	> 18	8.4
Cc1ccc2sn(/N=C/c3ccccc3)c(=O)c2c1	44	≥ 33	≥ 33	> 44	≥ 33
O=c1c2ccccc2sn1/N=C/c1ccc(O)cc1O	21	> 21	> 21	> 21	> 21
Cc1ccc2sn(/N=C/c3ccc(Cl)cc3)c(=O)c2c1	57	24	22	33	11
O=c1c2ccccc2sn1/N=C/c1ccccc1Cl	47	20	26	> 47	24
O=c1c2ccccc2sn1/N=C/c1ccc([N+](=O)[O-])cc1[N+](=O)[O-]	> 100	> 100		> 100	> 100

Source: ChEMBL document CHEMBL1137687, “Anti-HIV evaluation of benzo[d]isothiazole hydrazones” (Eur J Med Chem, 2009)
